Shown are actives, neighbours in structure and some others; about 2.2% of the full set was active somewhere.
STEP block: STEP phosphatase inhibitors, primary screen, biochemical, fluorescence intensity, uHTS | Tyrosine-protein phosphatase non-receptor type 5 (Homo sapiens), P54829 | recombinant STEP, OMFP fluorogenic substrate | inhibition, % at 20 µM | 360,000 tested, 0.25% active | AID 588621, 2011;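 active = inhibition at 20 µM, scaled per plate between control wells, above about 37%, limit read from the data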;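 note: 0% = DMSO with enzyme and substrate and 100% = substrate only without enzyme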
Target sequence (P54829 whole entry, looked up): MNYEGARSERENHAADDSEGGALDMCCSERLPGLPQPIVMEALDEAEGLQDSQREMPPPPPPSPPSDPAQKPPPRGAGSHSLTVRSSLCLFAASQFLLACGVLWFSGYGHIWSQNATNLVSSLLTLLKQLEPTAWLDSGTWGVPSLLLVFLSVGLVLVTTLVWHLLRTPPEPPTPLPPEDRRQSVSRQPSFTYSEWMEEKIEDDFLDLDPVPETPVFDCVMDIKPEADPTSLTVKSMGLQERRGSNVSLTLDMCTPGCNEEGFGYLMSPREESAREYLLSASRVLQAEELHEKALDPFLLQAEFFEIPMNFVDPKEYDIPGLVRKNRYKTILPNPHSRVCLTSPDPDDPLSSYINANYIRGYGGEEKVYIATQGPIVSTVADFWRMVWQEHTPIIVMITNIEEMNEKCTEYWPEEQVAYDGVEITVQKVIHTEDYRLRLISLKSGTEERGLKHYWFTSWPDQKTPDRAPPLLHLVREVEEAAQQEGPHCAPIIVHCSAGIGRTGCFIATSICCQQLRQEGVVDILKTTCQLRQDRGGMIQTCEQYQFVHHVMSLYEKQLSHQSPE
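Also added – OMFP at 25 µM · Test system – STEP tyrosine phosphatase · Technique – FITC-channel fluorescence of OMFP product · Schedule – 20 min at room temperature, dark · Evaluation – control-normalized % inhibition with plate pattern correction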
LMPTP block: LMPTP phosphatase inhibitors, primary screen, biochemical, fluorescence intensity, uHTS. recombinant LMPTP-A, OMFP fluorogenic substrate. AID 651560, 2012. inhibition, % at 20 µM. 360,000 tested, 0.22% active;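 active = compounds that cut the enzyme signal by at least half of the control window in the single-dose screen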;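 note: plate controls were DMSO wells with enzyme plus substrate for no effect and substrate without enzyme for full effect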
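Assay system: LMPTP-A enzyme. Input: 0.625 nM LMPTP-A final. Probe or stimulus: 400 µM OMFP. Compound dosing: single 20 µM dose. Schedule: 50 min dark incubation at room temperature. Detection: fluorescence intensity of OMFP turnover product. Read-out: percent inhibition versus substrate-only and uninhibited controls. Benchmarks: no-enzyme low control, uninhibited high control.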
DNMT1 block: human DNMT1 methyltransferase inhibitors, primary screen, biochemical, molecular beacon, fluorescence, HinP1I cleavage, uHTS; DNA (cytosine-5)-methyltransferase 1 (Homo sapiens), P26358; inhibition (reported as % activation of signal), % at 10 µM; 360,000 tested, 0.83% active; AID 588458, 2011; in the data active = inhibition above about 50%
GRK2 inh: compounds blocking aptamer binding on GRK2 – biochemical, human GRK2, bead flow cytometry, HTS, primary screen | Beta-adrenergic receptor kinase 1 (Homo sapiens), P25098 | AID 488847, 2010 | inhibition of aptamer binding, % at 10 µM | 330,000 tested, 0.59% active | FAM-aptamer displacement from GRK2;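 active = inhibition of aptamer binding above 40%, roughly 3 SD of noise, on plates passing a quality check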;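 note: median bead fluorescence of bound FAM aptamer so fluorescent compounds give negative values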
SUMO1 PPI mod: modulators of SUMO1 protein-protein interactions, primary screen, biochemical, uHTS. 360,000 tested, 0.33% active. SUMO1 binding to a labelled peptide, TR-FRET, 1 h. AID 602429, 2012. inhibition, % at 20 µM. Small ubiquitin-related modifier 1 (Homo sapiens), P63165; in the data active = inhibition above about 37%
Scp-1 inhibitor: Scp-1 phosphatase inhibitors, primary screen, biochemical, colorimetric, uHTS; Carboxy-terminal domain RNA polymerase II polypeptide A small phosphatase 1 (Homo …; 340,000 tested, 0.88% active; Recombinant Scp1, phosphopeptide, malachite green phosphate absorbance; inhibition, % at 20 µM; AID 493091, 2011;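 active = inhibition above about 50% at 20 µM, limit read from the data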;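 note: plate controls were DMSO wells with enzyme for no effect and wells lacking enzyme for full effect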
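Assay system: SCP-1 catalytic fragment, aa 76-261 | Buffer or medium: Tris acetate buffer pH 5.5 with MgCl2 and Tween-20 | Compound: One concentration, 20 µM, with 1.0% DMSO | Also added: Phospho 17-mer peptide substrate | Signal: Absorbance at 630 nm | Incubation: 45 min enzyme reaction at room temperature | Measure: % inhibition of SCP-1 phosphate liberation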
Beacon interf DR: spectral interference with molecular beacon fluorescence, dose response, artefact control for DNMT1 inhibitor project, biochemical, fluorescent molecular beacon | shares compounds with DNMT1 block | 200 tested, under 10 active | spectral interference counter-screen | IC50, µM; call rule not given here
DNMT1 inh conf: DNMT1 methyltransferase inhibitor retest, confirmation, biochemical, molecular beacon, fluorescence, single concentration | shares compounds with DNMT1 block | DNMT1 molecular beacon HinP1I cleavage | inhibition, % at 10 µM | 2,300 tested, 8% active | AID 602385, 2012;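 active = average inhibition of at least 30% in the single-concentration confirmation test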
Beacon interf: beacon fluorescence artifact counter-screen | activation (fluorescence interference), % at 10 µM | shares compounds with DNMT1 block | 2,300 tested, 1% active | DNMT1 molecular beacon spectral interference counterscreen, fluorescence 485/520;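 active = activation of at least 30% at 10 µM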;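 note: DNMT1 catalytic domain with a HinP1I cleavage step and a FAM/dabcyl DNA beacon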
An asterisk follows results filed as active.

How did Cc1ccc(-c2nc3ccccc3o2)cc1NC(=S)NC(=O)c1cccs1 do in these assays?
STEP block: 1.1; LMPTP block: 0.2; DNMT1 block: 55.0*; GRK2 inh: 2.0; SUMO1 PPI mod: 0.6; Scp-1 inhibitor: 0.8; DNMT1 inh conf: -0.3; Beacon interf: -1.6

What do the screens show for `c1coc(-c2ccc3nncn3c2)c1`?
STEP block: 28.4; LMPTP block: 5.0; DNMT1 block: 102.4*; SUMO1 PPI mod: 86.6*; Beacon interf DR: >99; DNMT1 inh conf: 75.6*; Beacon interf: 1.4

How did O=C1NC[C@H](Cc2ccccc2)N(C[C@@H]2CCCN2C[C@H](Cc2ccc(O)cc2)N2C[C@H](Cc3ccccc3)N(CC3CCCCCC3)C(=O)C2=O)C1=O do in these assays?
LMPTP block: 8.3; SUMO1 PPI mod: 2.3

Results for CCOC(=O)C1=C(C)N=c2s/c(=C/c3ccc(OCC(=O)O)cc3)c(=O)n2C1c1ccc(F)cc1 (stereo not drawn) ?
STEP block: 5.0; LMPTP block: 0.9; DNMT1 block: 0.8; GRK2 inh: 0.0; SUMO1 PPI mod: -5.3; Scp-1 inhibitor: 26.9

What do the screens show for `Cn1c(=O)c2cc(NC(=O)NCCc3ccccc3)ccc2n1Cc1ccccc1`?
STEP block: 1.8; LMPTP block: -2.2; DNMT1 block: 68.6*; SUMO1 PPI mod: 5.3; DNMT1 inh conf: -0.3; Beacon interf: 1.2

What do the screens show for `C=CCSC1=N/C(=C\C=C\c2ccco2)C(=O)S1`?
STEP block: 4.2; LMPTP block: 36.4; DNMT1 block: 97.3*; GRK2 inh: 21.0; SUMO1 PPI mod: 20.9; Scp-1 inhibitor: 53.4*; DNMT1 inh conf: 2.6; Beacon interf: -2.5

How did Nc1[nH]c(C(=O)c2ccccc2)c(-c2cccnc2)c1C(=O)NCCc1ccc(Cl)cc1Cl do in these assays?
LMPTP block: -0.7; SUMO1 PPI mod: -9.1

Results for COc1ccc(NC(=O)CC2Nc3cc(C)c(C)cc3NC2=O)c([N+](=O)[O-])c1 (stereo not drawn) ?
STEP block: 3.9; LMPTP block: 3.3; DNMT1 block: 58.9*; GRK2 inh: 0.0; SUMO1 PPI mod: -20.8; Scp-1 inhibitor: 4.5; DNMT1 inh conf: 1.1; Beacon interf: 2.5

How did Cn1nc(C(C)(C)C)cc1C(=O)N1CCCCC1c1cc(C(=O)NCc2cccnc2)no1 (stereo not drawn) do in these assays?
STEP block: -0.1; LMPTP block: -1.3; DNMT1 block: 0.7; SUMO1 PPI mod: -3.4

How did C=CCSC1=N/C(=C\c2sccc2C)C(=O)S1 do in these assays?
STEP block: -2.1; LMPTP block: 1.9; DNMT1 block: 1.5; GRK2 inh: 2.0; SUMO1 PPI mod: -2.9; Scp-1 inhibitor: -9.2

How did NC(=O)c1nsc(C(=O)N(c2ccccc2)C(C(=O)NC2CCCC2)c2cccs2)c1N (stereo not drawn) do in these assays?
STEP block: -2.6; LMPTP block: 9.8; DNMT1 block: 53.7*; GRK2 inh: 1.0; SUMO1 PPI mod: -2.8; Scp-1 inhibitor: 1.8; DNMT1 inh conf: 6.5; Beacon interf: -0.5

Screening results (PubChem)
